Calls of active or inactive are those of the source. The calls are words filed in the database; no cut-off is given here.
What was measured:
[1] = biological target: T1, Cannabinoid receptor 2 (Homo sapiens, UniProt P34972); assay: Displacement of [3H]CP55,940 from N-terminal HA-tagged human CB2 receptor expressed in HEK293 cell membranes at 10 uM after 1 hr by microbeta scintillation counting method relative to control
Procedure, shortened: (§1)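 Single-point competition screen against [3H]CP55,940 in HEK293 cells over-expressing 3HA-tagged hCB2 or hCB1. Compounds giving more than 50% displacement went on to full concentration-response curves.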

[2] = biological target: T1, Cannabinoid receptor 2; assay: Displacement of [3H]CP55,940 from N-terminal HA-tagged human CB2 receptor expressed in HEK293 cell membranes after 1 hr by microbeta scintillation counting method; conditions: read-out: Ki
[3] = biological target: T2, Cannabinoid receptor 1 (Homo sapiens, UniProt P21554); assay: Displacement of [3H]CP55,940 from N-terminal HA-tagged human CB1 receptor expressed in HEK293 cell membranes at 10 uM after 1 hr by microbeta scintillation counting method relative to control; procedure, shortened: as §1
T2 sequence (P21554 whole entry): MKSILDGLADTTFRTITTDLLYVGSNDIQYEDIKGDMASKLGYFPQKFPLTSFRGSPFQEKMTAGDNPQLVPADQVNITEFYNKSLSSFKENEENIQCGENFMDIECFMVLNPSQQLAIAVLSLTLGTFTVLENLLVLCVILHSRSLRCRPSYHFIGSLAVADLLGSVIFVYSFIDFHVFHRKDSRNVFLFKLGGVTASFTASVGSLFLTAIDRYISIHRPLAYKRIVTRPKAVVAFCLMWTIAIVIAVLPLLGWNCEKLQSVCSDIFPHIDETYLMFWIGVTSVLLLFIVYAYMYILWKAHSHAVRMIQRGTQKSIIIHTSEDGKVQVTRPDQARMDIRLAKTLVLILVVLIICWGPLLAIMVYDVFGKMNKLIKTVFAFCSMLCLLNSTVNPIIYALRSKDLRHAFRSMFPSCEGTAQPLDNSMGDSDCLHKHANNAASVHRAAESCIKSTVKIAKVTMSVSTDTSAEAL

[4] = biological target: T2, Cannabinoid receptor 1; assay: Displacement of [3H]CP55,940 from N-terminal HA-tagged human CB1 receptor expressed in HEK293 cell membranes after 1 hr by microbeta scintillation counting method; conditions: read-out: Ki
[5] = biological target: T1, Cannabinoid receptor 2; assay: Agonist activity at N-terminal HA-tagged human CB2 receptor expressed in HEK293 cells transfected with YFP-Epac-RLuc assessed as decrease in forskolin-stimulated cAMP level by BRET assay; assay type: functional, cell-based
Procedure, shortened: (§2)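 BRET cAMP biosensor read-out in HEK293 cells expressing HA-tagged human CB1 or CB2, with forskolin stimulation (5 µM). Concentration-response curves; area-under-curve values normalised to forskolin alone = 100% and basal = 0%. EC50 taken for agonists and IC50 for inverse agonists. Mean of at least three independent experiments, each point in duplicate.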

[6] = biological target: T1, Cannabinoid receptor 2; assay: Agonist activity at N-terminal HA-tagged human CB2 receptor expressed in HEK293 cells transfected with YFP-Epac-RLuc assessed as decrease in forskolin-stimulated cAMP level by BRET assay relative to control; assay type: functional, cell-based; procedure, shortened: as §2
[7] = biological target: T2, Cannabinoid receptor 1; assay: Agonist activity at N-terminal HA-tagged human CB1 receptor expressed in HEK293 cells transfected with YFP-Epac-RLuc assessed as decrease in forskolin-stimulated cAMP level by BRET assay relative to control; assay type: functional, cell-based; procedure, shortened: as §2
[8] = biological target: T1, Cannabinoid receptor 2; assay: Agonist activity at N-terminal HA-tagged human CB2 receptor expressed in HEK293 cells transfected with YFP-Epac-RLuc assessed as decrease in forskolin-stimulated cAMP level at 10 uM by BRET assay; assay type: functional, cell-based
Procedure, shortened: (§3)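 Single-concentration screen at 10 µM in CB receptor-expressing HEK293 cells, run with and without CP55,940 as reference agonist. Forskolin-stimulated cAMP read by BRET biosensor. A fall in cAMP is scored as agonism and a rise as inverse agonism.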

[9] = biological target: T2, Cannabinoid receptor 1; assay: Agonist activity at N-terminal HA-tagged human CB1 receptor expressed in HEK293 cells transfected with YFP-Epac-RLuc assessed as decrease in forskolin-stimulated cAMP level at 10 uM by BRET assay; assay type: functional, cell-based; procedure, shortened: as §3
[10] = tested on: HEK293; assay: Effect on forskolin-stimulated cAMP level in HEK293 cells at 10 uM by BRET assay relative to control; assay type: ADME, cell-based; conditions: human, hek293, 10 µM
Procedure, shortened: (§4)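 Wild-type HEK293 cells lacking transfected receptor, tested at 10 µM and 1 µM. Forskolin-stimulated cAMP measured by BRET as a check that responses are receptor-mediated.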

[11] = tested on: HEK293; assay: Effect on forskolin-stimulated cAMP level in HEK293 cells at 1 uM by BRET assay relative to control; assay type: ADME, cell-based; conditions: human, hek293, 1 µM; procedure, shortened: as §4
[12] = biological target: Proprotein convertase subtilisin/kexin type 9 (Homo sapiens) (UniProt Q8NBP7); assay: Inhibition of PCSK9 (unknown origin)
Chain of Proprotein convertase subtilisin/kexin type 9 (Homo sapiens) (Q8NBP7 31-152 limits assumed): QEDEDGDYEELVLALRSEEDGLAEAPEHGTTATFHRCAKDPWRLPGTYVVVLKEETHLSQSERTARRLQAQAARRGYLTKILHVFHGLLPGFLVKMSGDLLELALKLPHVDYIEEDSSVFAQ
Chain of Proprotein convertase subtilisin/kexin type 9 (Homo sapiens) (Q8NBP7 153-692 limits assumed): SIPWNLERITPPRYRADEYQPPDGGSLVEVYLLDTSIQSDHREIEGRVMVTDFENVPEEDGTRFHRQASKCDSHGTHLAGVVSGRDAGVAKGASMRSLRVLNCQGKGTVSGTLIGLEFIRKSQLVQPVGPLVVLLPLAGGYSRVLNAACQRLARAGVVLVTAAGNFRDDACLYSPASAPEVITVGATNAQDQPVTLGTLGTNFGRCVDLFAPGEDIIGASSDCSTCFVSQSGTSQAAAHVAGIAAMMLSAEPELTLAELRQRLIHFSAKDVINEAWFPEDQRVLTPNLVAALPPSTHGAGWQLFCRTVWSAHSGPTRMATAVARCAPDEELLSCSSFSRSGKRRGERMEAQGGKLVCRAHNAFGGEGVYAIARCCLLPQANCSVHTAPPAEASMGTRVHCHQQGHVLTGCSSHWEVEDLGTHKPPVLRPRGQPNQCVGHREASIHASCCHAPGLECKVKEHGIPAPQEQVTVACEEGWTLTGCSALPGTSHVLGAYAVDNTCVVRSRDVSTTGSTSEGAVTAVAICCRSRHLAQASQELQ

[13] = biological target: T3, Free fatty acid receptor 4 (Homo sapiens) (UniProt Q5NUL3); assay: Agonist activity at GPR120 (unknown origin); assay type: functional
T3 sequence (whole entry): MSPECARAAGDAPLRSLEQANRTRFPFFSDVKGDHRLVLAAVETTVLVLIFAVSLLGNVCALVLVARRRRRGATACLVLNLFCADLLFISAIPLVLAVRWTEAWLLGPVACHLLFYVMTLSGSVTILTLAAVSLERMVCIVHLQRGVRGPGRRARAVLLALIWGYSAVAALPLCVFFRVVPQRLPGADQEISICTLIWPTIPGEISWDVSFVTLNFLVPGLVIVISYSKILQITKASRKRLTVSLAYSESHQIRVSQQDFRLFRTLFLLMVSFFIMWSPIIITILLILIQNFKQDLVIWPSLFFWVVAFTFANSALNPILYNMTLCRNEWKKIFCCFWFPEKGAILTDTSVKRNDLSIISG

[14] = biological target: Interleukin-17A (Homo sapiens) (UniProt Q16552); assay: Inhibition of IL-17 (unknown origin) assessed as disruption of IL-17 protein-protein interaction
Chain of Interleukin-17A (Homo sapiens) (Q16552 whole entry): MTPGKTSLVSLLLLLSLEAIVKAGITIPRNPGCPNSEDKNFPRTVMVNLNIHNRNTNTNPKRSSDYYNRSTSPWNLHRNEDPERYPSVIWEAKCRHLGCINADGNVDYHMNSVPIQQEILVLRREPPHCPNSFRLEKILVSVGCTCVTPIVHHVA

[15] = tested on: Leishmania donovani; assay: Growth inhibition of Leishmania donovani; assay type: functional, organism-based
[16] = biological target: Potassium voltage-gated channel subfamily KQT member 2 (Homo sapiens) (UniProt O43526); assay: Agonist activity at KCNQ2 (unknown origin)
Chain of Potassium voltage-gated channel subfamily KQT member 2 (Homo sapiens) (O43526 whole entry): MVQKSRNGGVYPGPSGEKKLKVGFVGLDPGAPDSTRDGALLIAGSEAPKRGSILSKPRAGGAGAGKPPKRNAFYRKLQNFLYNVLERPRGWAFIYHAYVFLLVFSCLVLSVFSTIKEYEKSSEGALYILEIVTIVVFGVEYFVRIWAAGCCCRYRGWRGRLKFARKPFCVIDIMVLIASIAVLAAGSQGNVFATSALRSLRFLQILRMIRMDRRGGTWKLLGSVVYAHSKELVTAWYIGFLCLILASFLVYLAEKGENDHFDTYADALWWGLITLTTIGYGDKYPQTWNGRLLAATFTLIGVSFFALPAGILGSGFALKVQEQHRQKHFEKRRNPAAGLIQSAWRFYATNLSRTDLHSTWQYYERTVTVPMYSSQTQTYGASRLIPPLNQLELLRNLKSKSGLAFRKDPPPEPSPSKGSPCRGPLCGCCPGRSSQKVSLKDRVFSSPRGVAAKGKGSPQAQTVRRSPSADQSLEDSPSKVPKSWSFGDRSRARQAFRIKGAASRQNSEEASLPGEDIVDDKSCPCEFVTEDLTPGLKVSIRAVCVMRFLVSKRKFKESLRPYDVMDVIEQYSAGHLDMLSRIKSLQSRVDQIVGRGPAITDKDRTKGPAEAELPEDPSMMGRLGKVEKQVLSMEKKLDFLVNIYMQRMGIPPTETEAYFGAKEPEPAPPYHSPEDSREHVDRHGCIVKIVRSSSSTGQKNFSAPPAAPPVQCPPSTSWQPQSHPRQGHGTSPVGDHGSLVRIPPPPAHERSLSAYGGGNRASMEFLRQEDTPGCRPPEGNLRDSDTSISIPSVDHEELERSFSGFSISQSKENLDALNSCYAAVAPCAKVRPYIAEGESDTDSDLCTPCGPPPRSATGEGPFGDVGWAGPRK

[17] = biological target: T4, Potassium voltage-gated channel subfamily KQT member 3 (Homo sapiens) (UniProt O43525); assay: Agonist activity at KCNQ3 (unknown origin)
T4 sequence (whole entry): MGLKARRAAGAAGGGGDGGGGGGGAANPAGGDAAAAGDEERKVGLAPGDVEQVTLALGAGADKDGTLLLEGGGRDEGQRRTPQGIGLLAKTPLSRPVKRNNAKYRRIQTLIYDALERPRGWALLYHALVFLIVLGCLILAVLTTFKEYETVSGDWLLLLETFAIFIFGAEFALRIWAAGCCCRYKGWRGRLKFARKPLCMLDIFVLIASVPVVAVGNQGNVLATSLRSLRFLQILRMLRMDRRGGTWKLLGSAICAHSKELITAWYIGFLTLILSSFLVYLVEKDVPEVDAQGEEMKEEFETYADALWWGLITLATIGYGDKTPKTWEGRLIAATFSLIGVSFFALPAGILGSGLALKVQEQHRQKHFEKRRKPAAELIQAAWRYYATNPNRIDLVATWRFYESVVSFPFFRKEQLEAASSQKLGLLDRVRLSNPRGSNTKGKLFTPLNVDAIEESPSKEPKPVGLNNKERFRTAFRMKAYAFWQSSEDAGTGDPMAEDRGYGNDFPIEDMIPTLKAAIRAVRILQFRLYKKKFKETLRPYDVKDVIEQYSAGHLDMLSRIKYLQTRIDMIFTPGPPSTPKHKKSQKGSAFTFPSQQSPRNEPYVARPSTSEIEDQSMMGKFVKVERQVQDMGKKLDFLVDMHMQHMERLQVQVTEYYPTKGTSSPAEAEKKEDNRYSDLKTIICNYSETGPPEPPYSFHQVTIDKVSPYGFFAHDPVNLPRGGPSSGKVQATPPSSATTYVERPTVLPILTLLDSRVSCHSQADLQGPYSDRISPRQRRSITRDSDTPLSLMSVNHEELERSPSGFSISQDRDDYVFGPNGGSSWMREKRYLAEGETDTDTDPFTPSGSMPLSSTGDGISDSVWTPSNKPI

[18] = biological target: T5, Nicotinamide N-methyltransferase (Homo sapiens) (UniProt P40261); assay: Inhibition of NNMT (unknown origin)
T5 sequence (whole entry): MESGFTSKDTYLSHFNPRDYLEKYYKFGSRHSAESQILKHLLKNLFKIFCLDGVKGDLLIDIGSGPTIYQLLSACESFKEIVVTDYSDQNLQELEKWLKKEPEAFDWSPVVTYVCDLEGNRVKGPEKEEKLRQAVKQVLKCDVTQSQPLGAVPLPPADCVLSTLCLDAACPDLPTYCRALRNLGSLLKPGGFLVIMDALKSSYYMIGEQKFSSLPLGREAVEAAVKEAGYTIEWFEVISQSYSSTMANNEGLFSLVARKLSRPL

T1 sequence (P34972 whole entry): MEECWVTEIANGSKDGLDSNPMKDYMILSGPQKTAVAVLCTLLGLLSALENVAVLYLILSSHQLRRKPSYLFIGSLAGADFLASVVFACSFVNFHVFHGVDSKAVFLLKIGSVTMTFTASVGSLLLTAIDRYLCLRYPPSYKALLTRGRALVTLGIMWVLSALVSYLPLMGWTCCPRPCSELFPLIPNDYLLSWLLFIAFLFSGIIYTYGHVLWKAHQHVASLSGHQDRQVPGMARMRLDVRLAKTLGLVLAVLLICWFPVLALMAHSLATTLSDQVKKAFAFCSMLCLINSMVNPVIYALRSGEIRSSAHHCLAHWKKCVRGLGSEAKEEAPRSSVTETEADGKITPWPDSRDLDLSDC

Row | SMILES | inhibition [1] | Ki [2] | inhibition [3] | Ki [4] | EC50 [5] | Emax [6] | Emax [7] | Activity [8] | Activity [9] | Activity [10] | Activity [11] | inhibition [12] | Activity [13] | inhibition [14] | growth inhibition (GI) [15] | Activity [16] | Activity [17] | inhibition [18]
1 | O=C(c1cccc2ccccc12)c1cn(CCN2CCOCC2)c2ccc(O)cc12 | > 50% | 169 nM | > 50% | 2840 nM | 8.7 nM | 77.4% | 54.6% | Active | Active | 118.7% | 101.9% | – | – | – | – | – | – | –
2 | COc1ccc(C(=O)c2cn(CC3CCOCC3)c3ccc(OCC(=O)O)cc23)cc1 | > 50% | 1660 nM | > 50% | > 10000 nM | 70.2 nM | 57.4% | 60.4% | Active | Active | 100.1% | 98.8% | – | – | – | – | – | – | –
3 | O=C(c1cccc2ccccc12)c1cn(CC2CCOCC2)c2ccc(O)cc12 | > 50% | 275 nM | > 50% | 824 nM | 14.7 nM | 64.4% | 52.4% | Active | Active | 108.1% | 95% | inactive | inactive | inactive | inactive | inactive | inactive | inactive
4 | O=C(c1cn(CCN2CCOCC2)c2ccc(O)cc12)C1CCCCC1 | > 50% | 895 nM | > 50% | > 10000 nM | 18.6 nM | 74.1% | 74.3% | Active | Active | 105.1% | 105.9% | – | – | – | – | – | – | –
5 | O=C(c1cccc2ccccc12)c1cn(CC2CCOCC2)c2ccc(OCc3ccccc3)cc12 | – | – | – | – | – | – | – | – | – | – | – | inactive | inactive | inactive | inactive | inactive | inactive | inactive
6 | COc1ccc(C(=O)c2cn(CC3CCOCC3)c3ccc(OCc4ccccc4)cc23)cc1 | – | – | – | – | – | – | – | – | – | – | – | inactive | inactive | inactive | inactive | inactive | inactive | inactive
7 | COc1ccc(C(=O)c2cn(CCN3CCOCC3)c3ccc(O)cc23)cc1 | > 50% | 747 nM | > 50% | > 10000 nM | 5.4 nM | 67.5% | 70.4% | Active | Active | 105.2% | 101.9% | – | – | – | – | – | – | –
8 | COc1ccc(C(=O)c2cn(CC3CCOCC3)c3c(OCC(=O)O)cccc23)cc1 | > 50% | 582 nM | > 50% | > 10000 nM | > 10000 nM | 84.9% | 80.5% | Active | Active | 102.8% | 104.5% | – | – | – | – | – | – | –
9 | COc1ccc(C(=O)c2cn(CC3CCOCC3)c3c(OCc4ccccc4)cccc23)cc1 | – | – | – | – | – | – | – | – | – | – | – | inactive | inactive | inactive | inactive | inactive | inactive | inactive

From ChEMBL document CHEMBL4251662, “Alkyl indole-based cannabinoid type 2 receptor tools: Exploration of linker and fluorophore attachment” (Eur J Med Chem, 2018)
